CCR6 antagonist – CCR6 (human) receptor antagonism; P51684; CHO-K1 CCR6 PathHunter beta-arrestin, luminescence, CCL20-stimulated; inhibition, % at 20 µM; 0.49% of 340,000 active;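 active means compounds whose inhibition of the agonist-driven luminescence signal at 20 µM reaches about 50%, limit read from the data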;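 further: cells stimulated with CCL20 at 14 nM final; plate controls were DMSO with CCL20 for no effect and DMSO without agonist for full effect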
Target sequence (P51684 whole entry, looked up): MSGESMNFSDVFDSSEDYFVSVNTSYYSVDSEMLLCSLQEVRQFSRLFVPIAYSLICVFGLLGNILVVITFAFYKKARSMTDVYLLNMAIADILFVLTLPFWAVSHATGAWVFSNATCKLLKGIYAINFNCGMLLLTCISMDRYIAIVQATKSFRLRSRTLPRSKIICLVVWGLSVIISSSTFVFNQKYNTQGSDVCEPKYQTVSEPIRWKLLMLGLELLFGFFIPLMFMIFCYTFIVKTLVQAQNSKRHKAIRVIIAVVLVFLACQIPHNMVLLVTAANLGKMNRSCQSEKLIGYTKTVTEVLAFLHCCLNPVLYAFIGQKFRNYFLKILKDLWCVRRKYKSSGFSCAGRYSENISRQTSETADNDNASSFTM
APJ ag – agonists of human APJ apelin receptor | CHO-K1 APJ PathHunter beta-arrestin, luminescence; 0% DMSO wells, 100% apelin | activation, % at 20 µM | 0.11% of 330,000 active | AID 2520;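 active means activation more than six SD over the plate average, tested at 20 µM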;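 further: 0% = DMSO alone and 100% = apelin-13 at 10 nM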
Target sequence (P35414 whole entry, looked up): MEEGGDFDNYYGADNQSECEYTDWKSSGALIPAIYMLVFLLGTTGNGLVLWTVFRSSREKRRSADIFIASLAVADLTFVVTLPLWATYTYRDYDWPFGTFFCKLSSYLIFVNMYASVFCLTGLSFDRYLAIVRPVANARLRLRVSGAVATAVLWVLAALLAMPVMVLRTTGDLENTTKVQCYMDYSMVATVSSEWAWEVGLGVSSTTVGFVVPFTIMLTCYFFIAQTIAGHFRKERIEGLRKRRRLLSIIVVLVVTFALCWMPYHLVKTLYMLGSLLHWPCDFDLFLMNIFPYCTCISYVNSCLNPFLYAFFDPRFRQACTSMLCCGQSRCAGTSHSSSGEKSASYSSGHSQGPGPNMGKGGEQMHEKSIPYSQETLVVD
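Assay system: CHO-K1 APJ beta-arrestin complementation cell line / Compound: single test compound dose, 20 µM final, 1% DMSO / Times: overnight seeding, 90 min compound at 25 °C, 1 h detection / Technique: beta-gal luminescence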
PfG6PD inh – PfG6PD (Plasmodium falciparum) enzyme inhibition | 0.78% of 350,000 active | PfGluPho enzyme, NADPH resazurin-diaphorase fluorescence | inhibition, % at 20 µM | AID 504690;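 active means inhibition reaching at least a set limit at 20 µM in the primary screen, cut at about 59% in these data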;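 further: 0% = DMSO wells with substrate and 100% = DMSO wells lacking glucose-6-phosphate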
CXCR6 inh – inhibitors of human CXCR6 receptor; O00574; CHO-K1 PathHunter CXCR6 beta-arrestin, luminescence; inhibition, % at 20 µM; 0.36% of 360,000 active; AID 602244; in the data active means inhibition above about 34%, passing the limit was not always enough;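 further: antagonist mode with CXCL16 agonist at 10 nM final; 0% = 10 nM CXCL16 with DMSO and 100% = unstimulated wells without agonist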
Beta2AR agonist – human beta-2 adrenergic receptor agonism by FAP; P07550; Am2.2-beta2AR cells, FAP receptor internalization, flow cytometry; response, % (test concentration not listed); 0.43% of 340,000 active;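 active means response above a set limit, near 3 SD of response in nonfluorescent compounds, cut at about 42% in these data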
APJ antagonist – APJ receptor antagonism; 0.32% of 330,000 active; inhibition, % at 20 µM; AID 2521; P35414; CHO-K1 APJ beta-arrestin complementation, luminescence;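 active means inhibition above about 40% at 20 µM, limit read from the data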;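 further: cells challenged with 10 nM apelin-13 agonist together with compound; plate controls were apelin-13 plus DMSO wells for no effect and DMSO wells lacking apelin-13 for full effect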
Beta2AR ag CP1 – human beta-2 adrenergic receptor agonism, cherry pick. shares compounds with Beta2AR agonist. Am2.2-beta2AR cells, FAP surface receptor, flow cytometry; hits give low values. percent response (surface receptor), % at 10 µM. 25% of 1,100 active;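 active means surface receptor percent response at or below 58%, roughly 3 SD from nonfluorescent compounds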
FAP fluor counter – counter-screen for beta-2AR agonists: fluorescence in Am2.2 cells | calls only at 10 µM | FAP fluorogen flow cytometry, fluorescence counterscreen; hits give low values | AID 588765 | 1,100 tested, under 10 active | shares compounds with Beta2AR agonist;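 active means percent response below a set limit in fluorescence channel 1 and below 50% in channel 8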
PfGluPho conf – PfG6PD inhibition, single-dose confirmed; shares compounds with PfG6PD inh; recombinant PfGluPho, NADPH-diaphorase-resazurin fluorescence; inhibition, % at 20 µM; 34% of 2,400 active; AID 504753;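 active means inhibition of at least 50% at 20 µM in any single replicate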;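 further: 0% = DMSO with substrate and 100% = DMSO lacking glucose-6-phosphate substrate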
Diaph ctr 10uM – inhibits diaphorase or oxidizes, flagging false PfG6PD hits; inhibition, % at 20 µM; 39% of 820 active; diaphorase-coupled resazurin reduction, fluorescence, NADPH 10 uM; shares compounds with PfG6PD inh;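 active means average inhibition reaching 50% or more with the compound at 20 µM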;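 further: resorufin red fluorescence formed as diaphorase reduces resazurin using NADPH; 0% = DMSO with enzyme and 100% = DMSO without enzyme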
Diaph ctr 30uM – diaphorase inhibition or oxidation at 30 uM NADPH; 29% of 820 active; AID 504863; Diaphorase/resazurin coupled assay, resorufin fluorescence; inhibition, % at 20 µM; shares compounds with PfG6PD inh;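 active means inhibition averaging 50% or more, tested at 20 µM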;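 further: 0% = DMSO with enzyme and 100% = DMSO wells lacking diaphorase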
CXCR6 confirm – confirmation of human CXCR6 receptor antagonists | 65% of 700 active | CHO-K1 CXCR6 PathHunter beta-arrestin, luminescence | AID 602409 | shares compounds with CXCR6 inh | inhibition, % at 20 µM;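 active means mean inhibition over four retests above 40%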;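 further: receptor stimulated with 10 nM CXCL16 agonist; beta-galactosidase fragment complementation upon beta-arrestin recruitment to receptor; plate controls were CXCL16 plus DMSO for no effect and DMSO without CXCL16 for full effect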
Active calls of the source: *; i = inactive; x = no result shown. The list is not random: actives were taken first. Their share in the collection is about 1.7%.

SMILES | CCR6 antagonist | APJ ag | PfG6PD inh | CXCR6 inh | Beta2AR agonist | APJ antagonist | Beta2AR ag CP1 | FAP fluor counter | PfGluPho conf | others
O=c1ccn([C@@H]2O[C@H](CNS(=O)(=O)c3csc(-c4ccno4)c3)[C@@H](O)[C@H]2O)c(=O)[nH]1 | 8 | x | -4 | -2 | -2 | x | x | x | x
O=C(Nc1cccc(Cl)c1)Nc1nc(-c2ccc(Cl)cc2)cs1 | -7 | -1 | -13 | -3 | 0 | -5 | x | x | x
Cc1ccc([N+](=O)[O-])cc1Nc1nc(N2CCOCC2)nc(N2CCOCC2)n1 | 7 | 0 | 4 | 8 | 50* | 5 | 112 | i | x
C=CC[C@H](CC(=O)OC(C)(C)C)C(=O)OC[C@H]1CCCN1C(=O)[C@@H](CC=C)CC(=O)N(CCO)Cc1ccccc1 | 10 | 2 | 7 | 11 | 5 | 5 | x | x | x
Fc1ccc(Sc2nc(-c3ccccc3)nnc2C(F)(F)F)cc1 | 50* | -6 | -1 | 45* | 44* | 34 | 21* | i | x | CXCR6 confirm=63*
Cc1cc(NC(=O)c2ccccc2F)n(-c2nc3ccccc3[nH]2)n1 | 24 | -2 | -6 | 11 | 1 | 33 | x | x | x
O=C(c1ccco1)N(Cc1ccc2c(c1)OCO2)Cc1cc2cc3c(cc2[nH]c1=O)OCO3 | 9 | -1 | -11 | -2 | 0 | -1 | x | x | x
O=C(c1ccc(Cl)cc1)c1ccccc1C(=O)N1CCOCC1 | 10 | -3 | 63* | 4 | -9 | -15 | x | x | 11
NC(=O)NNc1ncc(C(F)(F)F)cc1Cl | 10 | -4 | 20 | -4 | -4 | 4 | x | x | x
COc1cccc(/C=N/NC(=S)Nc2cccc(S(=O)(=O)N(C)C)c2)c1 | 16 | -3 | 67* | 2 | -2 | 12 | 131 | i | 1
NC(=O)CC(NC(=O)c1ccc(Br)cc1)c1ccc(N2CCN(c3ccccn3)CC2)c([N+](=O)[O-])c1 (stereo unspecified) | 5 | -2 | -1 | 10 | 98* | 3 | 14* | i | x
O=[N+]([O-])c1ccc(Sc2nc3ccccc3o2)c([N+](=O)[O-])c1 | 43 | 9 | 19 | 43* | 74* | -78 | 71 | i | x | CXCR6 confirm=46*
O=C(Nc1ccc(Nc2ccncc2)cc1)c1ccc(Nc2ccnc3ccc([N+](=O)[O-])cc23)cc1 | 9 | x | 50 | 2 | 69* | x | 82 | i | x
COc1cc(OC)cc(C(=O)c2c(C)c(C#N)c3ccccn23)c1 | 12 | -3 | 9 | 7 | 10 | -14 | x | x | x
Cc1cccc(-n2ncc3c(=O)[nH]c(SCC(=O)N4CC(=O)Nc5ccccc54)nc32)c1 | 2 | -5 | -45 | 6 | 4 | 26 | x | x | x
Cc1nc2ccc(NS(=O)(=O)c3c(F)cc(F)cc3Br)cc2s1 | -5 | -1 | 2 | 12 | 27 | 7 | x | x | x
CS(=O)(=O)c1ccc(C(=O)OCc2nnc(-c3ccccc3)o2)cc1[N+](=O)[O-] | 62* | x | 14 | 64* | 85* | x | 84 | i | x | CXCR6 confirm=76*
S=C(NNC(=S)Nc1ccccc1)Nc1ccccc1 | 25 | -4 | 8 | 4 | -7 | 2 | x | x | x
Cc1cc(NC(=O)CSc2nc3c(cnn3-c3cccc(Cl)c3)c(=O)[nH]2)no1 | -2 | 4 | 4 | 2 | 7 | 15 | x | x | x
CSc1cnn(Cc2ccccc2)c(=O)c1SCc1ccccc1 | 22 | x | 66* | 22 | 2 | x | x | x | -6
O=C(Nc1cccc(Cl)c1)Nc1sccc1-c1nc2ccccc2s1 | -10 | 0 | 97* | -19 | 66* | -11 | 116 | i | -4
Nc1[nH]n(-c2ccccc2)c(=O)c1N=Nc1ccc2ncsc2c1 | 45 | -5 | 67* | 19 | 1 | 24 | x | x | 19
O=C(Cc1cccs1)Nc1cccc(-c2nc3cc4ccccc4cc3[nH]2)c1 | -4 | x | 63* | 11 | 24 | x | x | x | 7
CC1=C(C(=O)N2CCOCC2)CC(CC(=O)NCCCCc2ccccc2)C(=O)N1CCCN1CCCC1=O (stereo unspecified) | x | x | -7 | -2 | x | x | x | x | x
CNCc1ccccc1Sc1cc(O)ccc1O | 84* | 4 | 92* | 40 | 68* | -54 | 89 | i | 97* | Diaph ctr 10uM=53*;Diaph ctr 30uM=18
SMILES | CCR6 antagonist | APJ ag | PfG6PD inh | CXCR6 inh | Beta2AR agonist | APJ antagonist | Beta2AR ag CP1 | FAP fluor counter | PfGluPho conf | others
COC(=O)c1cc([N+](=O)[O-])c(-n2cncn2)c([N+](=O)[O-])c1 | 97* | x | 4 | 79* | 50* | x | 34* | i | x | CXCR6 confirm=96*
CCN(CCO)C(=O)c1ccc2nc(Cc3cccc(Cl)c3)oc2c1 | -1 | -3 | 0 | 6 | -4 | -23 | x | x | x
CC(=O)n1c2ccccc2c2nc3ccccc3nc21 | 14 | -4 | -8 | -13 | -7 | -13 | x | x | x
Cc1ccc2nc(-c3cccc(N)c3)[nH]c2c1 | -7 | 0 | 62* | -15 | 12 | -9 | x | x | 29
S=C(Nc1ccccc1)Nc1nccs1 | 32 | -10 | 14 | 37 | 0 | 33 | 94 | i | x
Cc1cccc(NC(=O)c2cccnc2Oc2ccccc2)c1C(=O)O | 2 | -1 | -14 | 2 | 0 | -5 | x | x | x
CCOc1ccc(Cl)cc1/C=N/NC(=O)CNC(=O)c1ccccc1 | 2 | 2 | 118* | 6 | 8 | 6 | x | x | 92* | Diaph ctr 10uM=93*;Diaph ctr 30uM=85*
CCOCCCNC(=S)N(CCN(C)C)Cc1cc2cc3c(cc2[nH]c1=O)OCCO3 | 7 | 3 | 3 | 6 | 1 | -11 | x | x | x
CCOc1ccc(N(CC(=O)NCc2ccccc2C)S(C)(=O)=O)cc1 | 8 | -5 | -1 | 2 | 5 | -8 | x | x | x
CC(C)(C)OC(=O)N[C@@H](Cc1ccccc1)c1nnc(S(=O)(=O)Cc2ccccc2)o1 | x | -8 | x | x | x | 39 | x | x | x
COc1ccc(N2CSC3=C(C#N)C(c4cc(OC)c(OC)cc4OC)CC(=O)N3C2)c(OC)c1 (stereo unspecified) | -10 | 25* | 102* | -8 | 0 | -16 | x | x | 74* | Diaph ctr 10uM=6;Diaph ctr 30uM=7
O=C1c2ccccc2C(c2nnnn2-c2ccc3c(c2)OCCO3)N1Cc1ccco1 (stereo unspecified) | x | x | x | -3 | x | x | x | x | x
NC(=S)N/N=C\c1ccccc1OCc1ccccc1 | 5 | -1 | 16 | -1 | -11 | -8 | x | x | x
CC(C)(C)NC(=O)C(c1ccc(F)cc1)N(Cc1ccccc1Cl)C(=O)c1ccn[nH]1 (stereo unspecified) | 2 | -3 | -1 | 1 | -4 | 15 | 98 | i | x
